Compound activity from PubChem.
HSV augment: increases HSV replication in cells. HSV replication augmentation in cells, fold increase. maximum fold increase. 220,000 compounds, 0.005% hits. AID 1956; in the data active = maximum fold increase above about 1.5; inconclusive = no clear call, values can overlap the other calls; tested in PC3 cells
Furin inh: blocks human furin protease activity; P09958; 220,000 compounds, 0.061% hits; AID 463115; inhibition, % at 20 µM or 30 µM; purified furin, fluorogenic substrate cleavage; in the data active = inhibition above about 25%
Target sequence (P09958 108-714 limits assumed): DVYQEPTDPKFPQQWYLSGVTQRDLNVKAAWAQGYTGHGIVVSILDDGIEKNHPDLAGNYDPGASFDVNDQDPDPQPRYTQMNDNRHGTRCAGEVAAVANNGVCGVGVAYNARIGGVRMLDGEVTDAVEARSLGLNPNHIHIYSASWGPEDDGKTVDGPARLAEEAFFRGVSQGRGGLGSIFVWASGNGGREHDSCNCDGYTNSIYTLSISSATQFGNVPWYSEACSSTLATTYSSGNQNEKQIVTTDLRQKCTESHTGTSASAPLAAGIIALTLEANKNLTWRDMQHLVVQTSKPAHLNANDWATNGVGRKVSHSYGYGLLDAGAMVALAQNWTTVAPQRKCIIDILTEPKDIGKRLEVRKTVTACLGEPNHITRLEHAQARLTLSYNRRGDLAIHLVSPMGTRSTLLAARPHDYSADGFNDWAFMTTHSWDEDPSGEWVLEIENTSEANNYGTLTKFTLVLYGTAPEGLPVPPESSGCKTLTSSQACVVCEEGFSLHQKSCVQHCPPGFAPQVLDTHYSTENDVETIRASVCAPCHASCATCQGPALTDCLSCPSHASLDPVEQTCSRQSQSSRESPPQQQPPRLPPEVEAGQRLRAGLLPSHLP
Insulin prom up: MIN6 insulin promoter up-regulation; MIN6 insulin promoter-GFP reporter, high-content imaging; stronger effect = higher value; z-score at 5 µM; 190,000 compounds, 0.3% hits;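 active = z-score above 3 at 5 µM with at least 500 cells counted in the well; inconclusive = wells under 500 cells, flagged as cytotoxic or low count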
MT stabilizer: microtubule stabilizers in HeLa cells | % tubulin-high responders, % at 10 µM | HeLa tubulin immunostaining HCS, 24 h; share of cells brighter than vehicle mean+2SD | 200,000 compounds, 0.83% hits;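 active = plate Z-score above 3 for both tubulin-high and condensed-nucleus cell shares, with cell loss under 80%, at 10 µM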;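 also: anti alpha tubulin signal scored within the nucleus-defined area of each cell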
Autophagy HCS: autophagy modulation, high-content screen; MEF GFP-LC3 puncta imaging; test concentration mostly 10 µM; calls only at 10 µM (by protocol); 190,000 compounds, 0.98% hits; AID 463193;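 active = percentage of spot-positive cells more than 3 SD above its plate mean, without a fluorescence outlier flag or 80% toxicity; inconclusive = no clear call, values can overlap the other calls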;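 also: spot-positive cell cutoff set from DMSO-treated cells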
bCat nuc transl: beta-catenin nuclear translocation modulation. HeLa beta-catenin nuclear translocation, immunofluorescence imaging. AID 1665. nuclear translocation activity, % at 5 µM. 190,000 compounds, 0.3% hits;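 active = nuclear translocation activity above 50% at 5 µM, with a well cell count of 50 or more; inconclusive = wells under 50 cells across six images, flagged as toxic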;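 also: per-cell ratio of nuclear to cytoplasmic median beta-catenin stain intensity; plate controls were DMSO negative control for no effect and GSK-3 inhibitor IX positive control for full effect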
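test system = HeLa cells, endogenous beta-catenin | dosing = single 5 µM dose plus 0.02–20 µM confirmation series | times = compound treatment 24 h, 37°C, 5% CO2 | technique = beta-catenin immunofluorescence imaging with DAPI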
An asterisk follows results filed as active; i = inactive; ? = inconclusive; nt = not tested or not shown; + = active, no number. This is a sample that favours compounds with a hit; in the whole collection about 1.9% have one here.

SMILES | HSV augment | Furin inh | Insulin prom up | MT stabilizer | Autophagy HCS | bCat nuc transl
COc1ccc(-n2c(C)cc(C(=O)CN3C(=O)NC4(CCCc5sccc54)C3=O)c2C)cc1 (centres undefined) | i | -14 | nt | 2 | i | -2
N#CC1(c2ccccc2)CCC(=O)N1Cc1ccccc1 (centres undefined) | i | -24 | -0.34 | nt | nt | 1
Cc1ccc(NS(=O)(=O)c2ccccc2)c2c1CC(C)(C)O2 | i | -18 | 1.4 | 27* | i | -2
COc1ccc(C(=O)OC2CCN(C)CC2)cc1 | i | -10 | 0.39 | 4 | i | 1
CCOC(=O)c1ccc(NC(=O)COc2ccc(S(=O)(=O)NC(C)CC)cc2)cc1 (centres undefined) | i | -23 | 3.1* | 3 | i | -1
O=C(Nc1ccc2c(c1)OCO2)c1noc2c1CCCCC2 | i | -24 | -0.09 | 3 | + | 0
Cc1c2oc3c(C)ccc(C(=O)N[C@@H]4C(=O)N[C@H](C(C)C)C(=O)N5CCC[C@H]5C(=O)N(C)CC(=O)N(C)[C@@H](C(C)C)C(=O)O[C@@H]4C)c3nc-2c(C(=O)N[C@@H]2C(=O)N[C@H](C(C)C)C(=O)N3CCC[C@H]3C(=O)N(C)CC(=O)N(C)[C@@H](C(C)C)C(=O)O[C@@H]2C)c(N)c1=O | i | nt | nt | nt | nt | nt
COc1ccc(N2CCN(/C(=N\S(=O)(=O)c3ccccc3)Nc3nc(C)cc(C)n3)CC2)cc1 | i | -16 | 1.7 | 4 | + | -1
O=C1CC(c2cc(F)ccc2F)c2cc3c(cc2N1)CCC3 (centres undefined) | i | -18 | 2.1 | 14* | i | -1
COC(=O)C1C(=O)/C(=C/N(C)C)C(=O)CC1(C)C (centres undefined) | i | 38* | 1.3 | 4 | i | -1
CO/N=C/C(=N\Nc1ccc(C)cc1)C(=O)c1ccc(OC)cc1 | i | -22 | -1.7 | 53* | + | nt
COc1cccc(C2C=C(c3ccc(OC)cc3OC)Nc3nnnn32)c1 (centres undefined) | nt | 1 | nt | 30* | i | nt
Cc1cccc(Nc2nc(-c3ccncc3)cs2)c1 | i | -18 | 0.7 | 4 | i | -2
Cn1ncc(N=Cc2c(O)ccc3ccccc23)c1C(=O)Nc1cccc(Cl)c1 | i | -22 | 2.3 | 15* | + | 9
Nc1ccc(-c2nc3nc(N)nc(N)c3nc2-c2ccc(N)cc2)cc1 | i | -6 | 4.9* | nt | nt | -2
NC(=O)[C@@H]1CCCN1Cc1nc(-c2ccc(C(F)(F)F)cc2)no1 | i | -4 | -0.28 | 2 | i | 0
O=C(Nc1nnc(COc2ccc(Cl)cc2)s1)c1ccco1 | i | -25 | 0.01 | 2 | i | 0
O=C(NCc1ccncc1)c1nc(-c2ccc(C(F)(F)F)cc2)no1 | i | -15 | -0.5 | 4 | i | 1
COc1ccc(-c2[nH]ncc2/C=C(/C#N)C(=O)NC2CCCCCC2)cc1 | i | -4 | -0.41 | 49* | i | 7
O=C(Cc1c(Cl)cccc1Cl)OCC(=O)N1CCN(C(=O)c2ccco2)CC1 | i | -20 | 0.31 | 6 | i | 0
COC(=O)Cc1csc(NC(=O)CSc2nnc3ccccn23)n1 | i | -22 | -0.49 | 2 | i | -1
O=C(CC1C(=O)NCCN1Cc1cccc(Oc2ccccc2)c1)NCCc1ccncc1 (centres undefined) | i | -26 | nt | 1 | i | -2
COc1ccc(-c2[nH]c(-c3ccc(C)cc3)nc2SCC(=O)Nc2nccs2)cc1 | i | -18 | -0.31 | 4 | i | 0
O=C(Cc1cccs1)N1CCN=C1SCc1ccccc1F | i | -21 | -0.74 | 2 | + | 3
O=C(Nc1cc(Cl)ccc1Cl)C1CC(=O)N(c2ccc(Br)cc2)C1 (centres undefined) | i | -19 | nt | 2 | i | -2
SMILES | HSV augment | Furin inh | Insulin prom up | MT stabilizer | Autophagy HCS | bCat nuc transl
COc1cccc(C2=CC(c3ccc(N(C)C)cc3)n3ncnc3N2)c1 (centres undefined) | ? | -16 | nt | 3 | i | nt
CCOc1cc(/C=N/NC(N)=S)cc(Br)c1OCc1ccccc1C | i | -11 | 0 | 1 | + | -2
CCOC(=O)c1cc2c(N)c(C(=O)c3cc(C#N)c(SC)nc3C)sc2nc1C | i | -16 | -0.09 | 21 | + | -1
O=c1[nH]c(Cc2ccccc2)nc2c1oc1ccccc12 | i | -27 | 0.39 | 1 | i | 1
O=C1c2cccc3c(N4CCCCC4)ccc(c23)C(=O)N1c1ccc(O)cc1 | ? | -21 | 6.1* | 8 | + | 1
CCNc1ccc(Br)cc(C(=O)/C=C/c2c(Cl)cccc2Cl)c1=O | i | -13 | ? | 38 | + | 7
COc1ccc(OC)c(C(=O)Cn2nnc(-c3ccc(N4CCOCC4)cc3)n2)c1 | i | 0 | -0.02 | nt | nt | 0
O=C(Nc1ccc(Br)cn1)c1cccc2c1-c1ccccc1C2=O | i | -40 | nt | 36* | i | 1
